Assay results: ChEMBL document CHEMBL5705905, “Pharmacological targeting of kinases MST1 and MST2 augments tissue repair and regeneration” (Sci Transl Med, 2016)
Active and inactive are the calls of the source. No cut-off for these calls is given here.

What was measured:
[1] = target: Dual specificity testis-specific protein kinase 1 (Homo sapiens) (UniProt Q15569); experiment: Inhibition of TESK1 (unknown origin) assessed as remaining activity at 1 uM by Kinome scan method relative to control
[2] = target: Serine/threonine-protein kinase Nek7 (Homo sapiens) (UniProt Q8TDX7); experiment: Inhibition of NEK7 (unknown origin) assessed as remaining activity at 1 uM by Kinome scan method relative to control
[3] = system: Epidermal growth factor receptor (Homo sapiens), P00533 [G719S]; experiment: Inhibition of EGFR G719S mutant (unknown origin) assessed as remaining activity at 1 uM by Kinome scan method relative to control
[4] = target: Serine/threonine-protein kinase 3 (Homo sapiens) (UniProt Q13188); conditions: dose 100.0 µM
Chain of Serine/threonine-protein kinase 3 (Homo sapiens) (Q13188 whole entry): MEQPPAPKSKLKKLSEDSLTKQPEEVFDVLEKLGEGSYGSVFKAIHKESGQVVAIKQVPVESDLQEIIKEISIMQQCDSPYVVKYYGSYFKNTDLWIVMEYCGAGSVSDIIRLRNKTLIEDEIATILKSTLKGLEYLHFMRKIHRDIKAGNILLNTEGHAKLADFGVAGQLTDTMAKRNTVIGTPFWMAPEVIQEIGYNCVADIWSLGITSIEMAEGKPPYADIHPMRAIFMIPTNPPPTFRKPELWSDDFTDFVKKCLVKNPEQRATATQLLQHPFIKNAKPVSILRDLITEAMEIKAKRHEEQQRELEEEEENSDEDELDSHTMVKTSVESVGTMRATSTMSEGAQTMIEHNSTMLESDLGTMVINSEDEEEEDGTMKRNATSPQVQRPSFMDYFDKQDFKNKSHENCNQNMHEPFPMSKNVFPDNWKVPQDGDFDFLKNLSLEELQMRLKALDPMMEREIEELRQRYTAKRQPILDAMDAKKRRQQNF

Mus musculus = experiment: Protection against human hepatocyte transplanted FRG mouse assessed as increase in the ratio of BrdU+/FAH+ cells at 1 mg/kg, ip administrated once a daily for 28 days by H&E staining based immunohistochemical analysis; type: functional, organism-based; conditions: Liver, time 28.0 day
[5] = target: Serine/threonine-protein kinase SIK1 (Homo sapiens) (UniProt P57059); experiment: Inhibition of SIK (unknown origin) assessed as remaining activity at 1 uM by Kinome scan method relative to control
Chain of Serine/threonine-protein kinase SIK1 (Homo sapiens) (P57059 whole entry): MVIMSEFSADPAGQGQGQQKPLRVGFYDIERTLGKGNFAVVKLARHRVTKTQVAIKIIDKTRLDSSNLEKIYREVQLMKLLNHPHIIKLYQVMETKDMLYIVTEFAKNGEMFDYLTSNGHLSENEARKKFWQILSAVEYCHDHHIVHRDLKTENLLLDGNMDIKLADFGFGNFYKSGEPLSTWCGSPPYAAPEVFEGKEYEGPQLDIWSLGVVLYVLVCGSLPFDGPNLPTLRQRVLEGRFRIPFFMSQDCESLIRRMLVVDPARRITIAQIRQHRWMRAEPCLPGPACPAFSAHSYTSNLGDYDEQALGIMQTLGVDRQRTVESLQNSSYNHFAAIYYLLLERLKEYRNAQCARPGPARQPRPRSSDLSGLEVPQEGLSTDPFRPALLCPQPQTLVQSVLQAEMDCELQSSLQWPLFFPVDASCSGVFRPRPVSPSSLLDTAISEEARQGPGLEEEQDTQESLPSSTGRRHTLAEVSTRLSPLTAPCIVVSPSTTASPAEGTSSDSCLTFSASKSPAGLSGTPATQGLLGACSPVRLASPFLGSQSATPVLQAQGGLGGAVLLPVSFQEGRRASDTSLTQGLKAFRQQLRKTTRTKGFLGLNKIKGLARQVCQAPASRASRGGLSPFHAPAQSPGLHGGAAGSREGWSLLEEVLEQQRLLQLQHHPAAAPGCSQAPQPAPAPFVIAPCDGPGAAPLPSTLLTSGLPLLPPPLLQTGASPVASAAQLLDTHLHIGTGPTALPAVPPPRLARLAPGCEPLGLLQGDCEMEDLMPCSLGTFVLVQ

[6] = target: cAMP-dependent protein kinase catalytic subunit PRKX (Homo sapiens) (UniProt P51817); experiment: Inhibition of PRKX (unknown origin) assessed as remaining activity at 1 uM by Kinome scan method relative to control
[7] = target: Serine/threonine-protein kinase PAK 3 (Homo sapiens) (UniProt O75914); experiment: Inhibition of PAK3 (unknown origin) assessed as remaining activity at 1 uM by Kinome scan method relative to control
[8] = target: TRAF2 and NCK-interacting protein kinase (Homo sapiens) (UniProt Q9UKE5); experiment: Inhibition of TNIK (unknown origin) assessed as remaining activity at 1 uM by Kinome scan method relative to control
[9] = target: Tyrosine-protein kinase Fes/Fps (Homo sapiens) (UniProt P07332); experiment: Inhibition of FES (unknown origin) assessed as remaining activity at 1 uM by Kinome scan method relative to control
[10] = target: Megakaryocyte-associated tyrosine-protein kinase (Homo sapiens) (UniProt P42679); experiment: Inhibition of CTK (unknown origin) assessed as remaining activity at 1 uM by Kinome scan method relative to control
How it was run: (§1)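 Active-site-dependent competition-binding profiling (KINOMEscan) at 1 μM against a 468-kinase panel; compound supplied from a 10 mM DMSO stock. Read-out is ctrl% = (test signal − positive control signal)/(negative control signal − positive control signal) × 100. DMSO is the negative control (100%) and a control compound the positive control (0%). Lower ctrl% means tighter binding.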

[11] = target: Protein kinase C epsilon type (Homo sapiens) (UniProt Q02156); experiment: Inhibition of PRKCE (unknown origin) assessed as remaining activity at 1 uM by Kinome scan method relative to control
[12] = target: Serine/threonine-protein kinase PAK 2 (Homo sapiens) (UniProt Q13177); experiment: Inhibition of PAK2 (unknown origin) assessed as remaining activity at 1 uM by Kinome scan method relative to control
Chain of Serine/threonine-protein kinase PAK 2 (Homo sapiens) (Q13177 whole entry, the tested form may be a part): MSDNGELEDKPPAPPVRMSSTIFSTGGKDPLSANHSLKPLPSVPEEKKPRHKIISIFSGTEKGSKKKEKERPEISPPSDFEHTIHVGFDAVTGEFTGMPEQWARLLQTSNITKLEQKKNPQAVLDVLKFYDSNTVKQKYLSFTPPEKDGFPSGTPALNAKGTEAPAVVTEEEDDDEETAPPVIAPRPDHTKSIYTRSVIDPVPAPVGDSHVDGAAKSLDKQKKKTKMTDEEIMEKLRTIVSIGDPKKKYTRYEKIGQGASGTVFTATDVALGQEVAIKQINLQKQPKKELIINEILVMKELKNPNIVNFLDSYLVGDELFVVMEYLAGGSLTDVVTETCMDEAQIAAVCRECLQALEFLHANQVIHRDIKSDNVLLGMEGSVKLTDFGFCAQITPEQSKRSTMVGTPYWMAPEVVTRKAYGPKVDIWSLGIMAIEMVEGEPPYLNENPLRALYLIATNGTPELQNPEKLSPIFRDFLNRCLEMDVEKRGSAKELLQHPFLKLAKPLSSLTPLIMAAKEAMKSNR

[13] = target: Ribosomal protein S6 kinase alpha-3 (Homo sapiens) (UniProt P51812); experiment: Inhibition of N-terminal kinase domain RSK2 (unknown origin) assessed as remaining activity at 1 uM by Kinome scan method relative to control
Chain of Ribosomal protein S6 kinase alpha-3 (Homo sapiens) (P51812 whole entry, the tested form may be a part): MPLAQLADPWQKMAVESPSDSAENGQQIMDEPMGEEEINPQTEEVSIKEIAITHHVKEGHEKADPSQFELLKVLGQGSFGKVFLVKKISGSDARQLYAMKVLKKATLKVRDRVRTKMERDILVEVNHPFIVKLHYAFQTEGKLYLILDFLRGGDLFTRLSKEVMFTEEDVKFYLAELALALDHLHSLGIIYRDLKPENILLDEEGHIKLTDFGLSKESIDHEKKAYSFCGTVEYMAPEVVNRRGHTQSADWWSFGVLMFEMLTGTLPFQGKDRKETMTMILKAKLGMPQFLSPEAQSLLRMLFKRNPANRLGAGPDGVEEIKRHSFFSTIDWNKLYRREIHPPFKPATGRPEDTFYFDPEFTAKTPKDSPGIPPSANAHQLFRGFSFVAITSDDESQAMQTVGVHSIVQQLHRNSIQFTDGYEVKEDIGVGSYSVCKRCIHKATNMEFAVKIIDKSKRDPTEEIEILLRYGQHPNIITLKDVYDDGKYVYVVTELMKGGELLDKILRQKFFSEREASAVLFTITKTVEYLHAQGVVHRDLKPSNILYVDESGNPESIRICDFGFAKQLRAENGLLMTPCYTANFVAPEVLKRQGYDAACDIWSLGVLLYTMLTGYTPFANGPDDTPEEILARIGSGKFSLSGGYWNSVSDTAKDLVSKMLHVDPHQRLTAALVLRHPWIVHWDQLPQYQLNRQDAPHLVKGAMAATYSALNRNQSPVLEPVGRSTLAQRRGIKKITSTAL

[14] = target: Non-receptor tyrosine-protein kinase TYK2 (Homo sapiens, UniProt P29597); experiment: Inhibition of TYK2 JH1domain-catalytic (unknown origin) in presence of ATP by enzymatic assay
Chain of Non-receptor tyrosine-protein kinase TYK2 (P29597 whole entry): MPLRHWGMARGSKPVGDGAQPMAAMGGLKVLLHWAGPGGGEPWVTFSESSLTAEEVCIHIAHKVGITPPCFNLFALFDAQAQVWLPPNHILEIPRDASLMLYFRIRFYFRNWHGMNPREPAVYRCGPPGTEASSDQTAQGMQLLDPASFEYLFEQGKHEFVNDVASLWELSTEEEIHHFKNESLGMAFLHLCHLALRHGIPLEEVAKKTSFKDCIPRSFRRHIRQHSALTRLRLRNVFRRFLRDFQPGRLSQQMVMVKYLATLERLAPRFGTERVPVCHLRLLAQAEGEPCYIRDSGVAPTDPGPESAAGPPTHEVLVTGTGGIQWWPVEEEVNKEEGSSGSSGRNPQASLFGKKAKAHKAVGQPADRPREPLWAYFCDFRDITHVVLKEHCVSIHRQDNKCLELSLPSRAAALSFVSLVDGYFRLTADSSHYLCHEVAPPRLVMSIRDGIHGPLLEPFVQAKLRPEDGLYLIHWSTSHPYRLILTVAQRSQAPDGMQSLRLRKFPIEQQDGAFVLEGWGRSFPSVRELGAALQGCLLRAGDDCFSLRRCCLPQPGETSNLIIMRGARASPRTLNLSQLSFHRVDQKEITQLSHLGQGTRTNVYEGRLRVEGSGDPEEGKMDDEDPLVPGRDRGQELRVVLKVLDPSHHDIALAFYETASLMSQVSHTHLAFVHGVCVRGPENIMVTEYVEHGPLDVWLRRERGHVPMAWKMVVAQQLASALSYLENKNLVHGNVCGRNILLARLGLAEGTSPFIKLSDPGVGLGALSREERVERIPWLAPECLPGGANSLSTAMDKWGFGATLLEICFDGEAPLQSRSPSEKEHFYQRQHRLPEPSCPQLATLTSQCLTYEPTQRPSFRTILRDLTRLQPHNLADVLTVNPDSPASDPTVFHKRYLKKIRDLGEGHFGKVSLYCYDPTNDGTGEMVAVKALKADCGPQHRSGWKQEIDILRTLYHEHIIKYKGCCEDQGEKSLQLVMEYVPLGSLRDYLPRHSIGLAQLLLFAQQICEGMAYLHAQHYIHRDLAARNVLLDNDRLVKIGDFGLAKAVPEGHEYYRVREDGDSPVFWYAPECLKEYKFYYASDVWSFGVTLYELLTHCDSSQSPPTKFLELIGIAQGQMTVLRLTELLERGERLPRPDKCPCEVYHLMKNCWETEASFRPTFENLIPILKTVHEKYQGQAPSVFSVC

[15] = target: NUAK family SNF1-like kinase 2 (Homo sapiens) (UniProt Q9H093); experiment: Inhibition of SNARK (unknown origin) assessed as remaining activity at 1 uM by Kinome scan method relative to control
[16] = target: Serine/threonine-protein kinase BRSK2 (Homo sapiens) (UniProt Q8IWQ3); experiment: Inhibition of BRSK2 (unknown origin) assessed as remaining activity at 1 uM by Kinome scan method relative to control
How it was run: (§2)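 Active-site-dependent competition-binding (KINOMEscan) panel of 468 kinases, test compound at 1 μM (from a 10 mM DMSO stock). Read-out is ctrl% = (test signal − positive control signal)/(negative control signal − positive control signal) × 100. DMSO is the negative control (100%) and a control compound is the positive control (0%). Lower ctrl% means tighter binding.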

[17] = system: Mast/stem cell growth factor receptor Kit (Homo sapiens), P10721 [V559D,V654A]; experiment: Inhibition of KIT V559D/V654A mutant (unknown origin) assessed as remaining activity at 1 uM by Kinome scan method relative to control
[18] = target: Serine/threonine-protein kinase 17B (Homo sapiens) (UniProt O94768); experiment: Inhibition of DRAK2 (unknown origin) assessed as remaining activity at 1 uM by Kinome scan method relative to control
[19] = target: ALK tyrosine kinase receptor (Homo sapiens) (UniProt Q9UM73); experiment: Inhibition of ALK (unknown origin) assessed as remaining activity at 1 uM by Kinome scan method relative to control; how it was run: as §2
[20] = target: Dual specificity mitogen-activated protein kinase kinase 3 (Homo sapiens) (UniProt P46734); experiment: Inhibition of MEK3 (unknown origin) assessed as remaining activity at 1 uM by Kinome scan method relative to control
[21] = Half life in male Sprague-Dawley rat at 5 mg/kg, iv measured for 24 hrs by LC-MS/MS analysis; type: ADME, organism-based; conditions: in vivo
How it was run: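 Sprague-Dawley rats, single intravenous or oral dose. Parameters (half-life, AUC, bioavailability) reported in a supplementary table.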

[22] = target: Serine/threonine-protein kinase BRSK1 (Homo sapiens) (UniProt Q8TDC3); experiment: Inhibition of BRSK1 (unknown origin) assessed as remaining activity at 1 uM by Kinome scan method relative to control; how it was run: as §2
[23] = target: G protein-coupled receptor kinase 4 (Homo sapiens) (UniProt P32298); experiment: Inhibition of GRK4 (unknown origin) assessed as remaining activity at 1 uM by Kinome scan method relative to control
Chain of G protein-coupled receptor kinase 4 (Homo sapiens) (P32298 whole entry, looked up): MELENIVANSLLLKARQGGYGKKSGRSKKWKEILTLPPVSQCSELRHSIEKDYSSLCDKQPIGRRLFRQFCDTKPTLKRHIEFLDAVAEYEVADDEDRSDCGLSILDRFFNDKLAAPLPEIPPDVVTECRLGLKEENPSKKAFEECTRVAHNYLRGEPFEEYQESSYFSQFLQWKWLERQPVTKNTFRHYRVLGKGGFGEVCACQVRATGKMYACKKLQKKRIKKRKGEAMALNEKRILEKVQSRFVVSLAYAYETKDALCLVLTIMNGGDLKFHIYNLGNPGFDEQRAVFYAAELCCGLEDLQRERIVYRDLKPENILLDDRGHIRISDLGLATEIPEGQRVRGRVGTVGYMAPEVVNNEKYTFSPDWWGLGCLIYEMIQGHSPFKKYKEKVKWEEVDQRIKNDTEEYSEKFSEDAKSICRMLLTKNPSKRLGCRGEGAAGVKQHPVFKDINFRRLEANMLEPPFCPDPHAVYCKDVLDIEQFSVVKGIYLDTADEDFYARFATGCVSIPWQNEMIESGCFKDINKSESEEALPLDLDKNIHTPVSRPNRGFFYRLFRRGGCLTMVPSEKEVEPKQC

[24] = system: Mast/stem cell growth factor receptor Kit (Homo sapiens), P10721 [D816V]; experiment: Inhibition of KIT D816V mutant (unknown origin) assessed as remaining activity at 1 uM by Kinome scan method relative to control
[25] = target: Mitogen-activated protein kinase 1 (Homo sapiens) (UniProt P28482); experiment: Inhibition of ERK2 (unknown origin) assessed as remaining activity at 1 uM by Kinome scan method relative to control
Chain of Mitogen-activated protein kinase 1 (Homo sapiens) (P28482 whole entry): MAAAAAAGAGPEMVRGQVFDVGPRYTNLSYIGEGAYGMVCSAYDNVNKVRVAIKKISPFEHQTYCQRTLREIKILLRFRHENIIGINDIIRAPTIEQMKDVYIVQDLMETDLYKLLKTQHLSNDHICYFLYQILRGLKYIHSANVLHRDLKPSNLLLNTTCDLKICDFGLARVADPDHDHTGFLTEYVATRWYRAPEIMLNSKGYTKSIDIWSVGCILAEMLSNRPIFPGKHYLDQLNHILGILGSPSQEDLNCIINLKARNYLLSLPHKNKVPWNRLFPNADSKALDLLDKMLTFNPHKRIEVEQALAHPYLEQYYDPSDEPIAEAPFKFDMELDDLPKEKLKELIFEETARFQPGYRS

[26] = target: Myosin light chain kinase, smooth muscle (Homo sapiens) (UniProt Q15746); experiment: Inhibition of MYLK (unknown origin) assessed as remaining activity at 1 uM by Kinome scan method relative to control
[27] = target: Protein-tyrosine kinase 2-beta (Homo sapiens) (UniProt Q14289); experiment: Inhibition of PYK2 (unknown origin) assessed as remaining activity at 1 uM by Kinome scan method relative to control
[28] = target: Casein kinase I isoform alpha (Homo sapiens) (UniProt P48729); experiment: Inhibition of CSNK1A1 (unknown origin) assessed as remaining activity at 1 uM by Kinome scan method relative to control; how it was run: as §1
Chain of Casein kinase I isoform alpha (Homo sapiens) (P48729 2-337 limits assumed): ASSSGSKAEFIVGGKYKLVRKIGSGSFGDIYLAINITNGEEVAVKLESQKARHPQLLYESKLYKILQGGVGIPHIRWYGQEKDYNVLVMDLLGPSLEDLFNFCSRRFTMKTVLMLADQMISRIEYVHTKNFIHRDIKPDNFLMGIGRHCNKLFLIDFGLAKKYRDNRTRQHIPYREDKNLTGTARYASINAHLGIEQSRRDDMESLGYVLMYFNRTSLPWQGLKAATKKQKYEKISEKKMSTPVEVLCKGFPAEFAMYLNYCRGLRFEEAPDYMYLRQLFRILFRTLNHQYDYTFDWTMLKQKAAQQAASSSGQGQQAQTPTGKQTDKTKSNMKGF

CN1C(=O)c2sccc2N(C)c2nc(Nc3ccc(S(N)(=O)=O)cc3)ncc21
Activity [1]: 80% | Activity [2]: 88% | Activity [3]: 78% | Tm [4]: 62 °C | Activity (Mus musculus): Active | Activity [5]: 100% | Activity [6]: 100% | Activity [7]: 100% | Activity [8]: 71% | Activity [9]: 39% | Activity [10]: 59% | Activity [11]: 98% | Activity [12]: 84% | Activity [13]: 76% | IC50 [14]: 1.9 nM | Activity [15]: 12% | Activity [16]: 99% | Activity [17]: 92% | Activity [18]: 90% | Activity [19]: 94% | Activity [20]: 66% | half-life [21]: 1.24 h | Activity [22]: 96% | Activity [23]: 99% | Activity [24]: 94% | Activity [25]: 100% | Activity [26]: 100% | Activity [27]: 98% | Activity [28]: 88%
